Assay results as given in ChEMBL document CHEMBL1143425, “Paradoxical growth effect of caspofungin observed on biofilms and planktonic cells of five different Candida species” (2007).
Values after ≈ are worked out from the molar mass of the structure shown. Active and inactive are the calls of the source.

Assays:
Candida parapsilosis [1] = assay: Antimicrobial activity against Candida parapsilosis BR-A26 grown as biofilm after 48 hrs by XTT reduction assay; format: functional; conditions: Lodderomyces parapsilosis
In short: (§1)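 Clinical isolates were grown overnight (18 h, 35°C, 120 rpm) in RPMI 1640 with MOPS, pH 7.0, then washed and set to ~1 × 10^7 cells/ml. Cells attached for 1.5 h at 37°C, 75 rpm, then biofilms grew 24 h. Caspofungin was given as doubling dilutions of 2–1,024 μg/ml for 48 h at 35°C, 75 rpm. Read-out was XTT-menadione in PBS, 1 h at 35°C in the dark, A490, cell-free blank subtracted. MIC was a 50% drop in activity versus drug-free; PG was >50% of control above MIC. Run in duplicate.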

Candida orthopsilosis [2] = assay: Antimicrobial activity against Candida orthopsilosis BR-A38 grown as biofilm after 48 hrs by XTT reduction assay; format: functional; conditions: Lodderomyces orthopsilosis
In short: (§2)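 Sabouraud-grown cells were shaken overnight (18 h, 120 rpm, 35°C) in RPMI 1640 with MOPS at pH 7.0, then washed and set at ~1 × 10^7 cells/ml. Attachment lasted 1.5 h at 37°C, and growth ran 24 h before challenge. Caspofungin was added in RPMI at 2–1,024 μg/ml (10 doublings) for 48 h at 35°C with shaking. XTT-menadione was read at 490 nm after 1 h at 35°C in the dark, with blank wells subtracted. MIC was taken as 50% reduction versus drug-free wells, and PG as >50% of control above MIC. Assays were run in duplicate.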

Candida orthopsilosis [3] = assay: Antimicrobial activity against Candida orthopsilosis BR-A39 grown as planktonic cell after 48 hrs by XTT reduction assay; format: functional; conditions: Lodderomyces orthopsilosis
In short: (§3)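 Planktonic broth microdilution followed CLSI M27-A2, with caspofungin dissolved in water. After 48 h, XTT-menadione was added to the wells and plates were kept 1 h at 35°C in the dark. Plates were then centrifuged and supernatant A490 was read. MIC was the lowest concentration giving a 50% decrease in metabolic activity versus drug-free control. Paradoxical growth was defined as ≥20% of control activity above the MIC.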

Candida parapsilosis [4] = assay: Antimicrobial activity against Candida parapsilosis BR-A31 grown as planktonic cell assessed as paradoxical growth after 48 hrs by XTT reduction assay; format: functional, organism-based
In short: (§4)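 Planktonic broth microdilution followed CLSI M27-A2, with caspofungin dissolved in water. After 48 h, XTT-menadione was added to each well and plates were incubated 1 h at 35°C in the dark. Cells were pelleted by centrifugation and the supernatant was read at 490 nm. MIC was the lowest concentration giving a 50% drop in metabolic activity versus the drug-free control. PG was ≥20% of drug-free activity above the MIC.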

Candida metapsilosis [5] = assay: Effect on morphology in Candida metapsilosis grown as biofilm assessed as inhibition of hyphae and pseudohyphae at 16 ug/ml after 48 hrs; format: functional, organism-based
In short: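 Biofilms formed in RPMI 1640 wells were exposed to caspofungin for 48 h and compared with drug-free control wells. Wells were examined in the plate under an inverted light microscope at ×200 and photographed.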

Candida tropicalis [6] = assay: Antimicrobial activity against Candida tropicalis BR-A20 grown as planktonic cell assessed as paradoxical growth after 48 hrs by XTT reduction assay; format: functional, organism-based; in short: as §4
Candida metapsilosis [7] = assay: Antimicrobial activity against Candida metapsilosis BR-A40 grown as biofilm after 48 hrs by XTT reduction assay; format: functional; conditions: Lodderomyces metapsilosis; in short: as §2
Candida parapsilosis [8] = assay: Antimicrobial activity against Candida parapsilosis BR-A30 grown as biofilm assessed as paradoxical growth after 48 hrs by XTT reduction assay; format: functional, organism-based; in short: as §1
Candida albicans [9] = assay: Antimicrobial activity against Candida albicans BR-A4 grown as biofilm after 48 hrs by XTT reduction assay; format: functional
In short: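 Isolates were grown on Sabouraud agar (30°C, 24 h), then overnight in RPMI 1640 with MOPS, pH 7.0, at 35°C with shaking. Cells were washed and set to ~1 × 10^7 cells/ml, attached 1.5 h at 37°C, and grown 24 h. Biofilms were then exposed to caspofungin in 10 twofold dilutions (2–1,024 μg/ml) for 48 h at 35°C with shaking. Read-out was XTT-menadione, 1 h, 35°C, dark, A490, cell-free blank subtracted. MIC was the 50% drop in activity versus drug-free control. Tested in duplicate.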

Candida orthopsilosis [10] = assay: Antimicrobial activity against Candida orthopsilosis BR-A38 grown as planktonic cell after 48 hrs by XTT reduction assay; format: functional; conditions: Lodderomyces orthopsilosis; in short: as §3
Candida orthopsilosis [11] = assay: Antimicrobial activity against Candida orthopsilosis BR-A34 grown as planktonic cell assessed as concentration producing paradoxical growth after 48 hrs by XTT reduction assay; format: functional
In short: (§5)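 Planktonic cells were tested by CLSI M27-A2 broth microdilution with caspofungin in water, incubated 48 h. XTT-menadione was added to each well, plates were held 1 h at 35°C in the dark and centrifuged, and supernatant absorbance was read at 490 nm. MIC was defined as 50% decrease in metabolic activity versus drug-free control. PG was defined as ≥20% of control activity at concentrations above MIC.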

Candida parapsilosis [12] = assay: Antimicrobial activity against Candida parapsilosis BR-A31 grown as biofilm assessed as concentration producing paradoxical growth after 48 hrs by XTT reduction assay; format: functional; in short: as §1
Candida orthopsilosis [13] = assay: Antimicrobial activity against Candida orthopsilosis BR-A38 grown as biofilm assessed as paradoxical growth after 48 hrs by XTT reduction assay; format: functional, organism-based; in short: as §2
Candida orthopsilosis [14] = assay: Antimicrobial activity against Candida orthopsilosis BR-A32 grown as biofilm assessed as concentration producing paradoxical growth after 48 hrs by XTT reduction assay; format: functional; in short: as §2
Candida orthopsilosis [15] = assay: Antimicrobial activity against Candida orthopsilosis BR-A37 grown as planktonic cell assessed as concentration producing paradoxical growth after 48 hrs by XTT reduction assay; format: functional; in short: as §5
Candida parapsilosis [16] = assay: Antimicrobial activity against Candida parapsilosis BR-A25 grown as planktonic cell after 48 hrs by XTT reduction assay; format: functional; conditions: Lodderomyces parapsilosis; in short: as §3
Candida orthopsilosis [17] = assay: Antimicrobial activity against Candida orthopsilosis BR-A33 grown as planktonic cell assessed as paradoxical growth after 48 hrs by XTT reduction assay; format: functional, organism-based; in short: as §5
Candida orthopsilosis [18] = assay: Antimicrobial activity against Candida orthopsilosis BR-A38 grown as planktonic cell assessed as concentration producing paradoxical growth after 48 hrs by XTT reduction assay; format: functional; in short: as §5
Candida metapsilosis [19] = assay: Antimicrobial activity against Candida metapsilosis BR-A40 grown as biofilm assessed as concentration producing paradoxical growth after 48 hrs by XTT reduction assay; format: functional; in short: as §2
Candida parapsilosis [20] = assay: Effect on morphology in Candida parapsilosis grown as planktonic cells assessed as rounding and clumping at 16 ug/ml after 48 hrs; format: functional, organism-based
In short: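 Clinical isolates were tested by CLSI M27-A2 broth microdilution with caspofungin dissolved in sterile water. After 48 h incubation, cells were taken from drug-containing and drug-free control wells. They were examined by light microscopy at ×400 for hyphae or pseudohyphae, rounding or clumping, and enlarged globose cells.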

Candida albicans [21] = assay: Antimicrobial activity against Candida albicans BR-A1 grown as planktonic cell after 48 hrs by XTT reduction assay; format: functional; in short: as §3
Candida tropicalis [22] = assay: Antimicrobial activity against Candida tropicalis BR-A9 grown as planktonic cell after 48 hrs by XTT reduction assay; format: functional; in short: as §3
Candida tropicalis [23] = assay: Antimicrobial activity against Candida tropicalis BR-A18 grown as planktonic cell after 48 hrs by XTT reduction assay; format: functional; in short: as §4
Candida orthopsilosis [24] = assay: Antimicrobial activity against Candida orthopsilosis BR-A36 grown as planktonic cell assessed as paradoxical growth after 48 hrs by XTT reduction assay; format: functional, organism-based; in short: as §5
Candida parapsilosis [25] = assay: Antimicrobial activity against Candida parapsilosis BR-A28 grown as biofilm assessed as concentration producing paradoxical growth after 48 hrs by XTT reduction assay; format: functional; in short: as §1

CC[C@H](C)C[C@H](C)CCCCCCCCC(=O)N[C@H]1C[C@@H](O)[C@@H](NCCN)NC(=O)[C@@H]2[C@@H](O)CCN2C(=O)[C@H]([C@H](O)CCN)NC(=O)[C@H]([C@H](O)[C@@H](O)c2ccc(O)cc2)NC(=O)[C@@H]2C[C@@H](O)CN2C(=O)[C@H]([C@@H](C)O)NC1=O [CASPOFUNGIN]
MIC (Candida parapsilosis [1]): 256 µg/mL (≈ 234 µM)
MIC (Candida orthopsilosis [2]): 512 µg/mL (≈ 468 µM)
MIC (Candida orthopsilosis [3]): 2 µg/mL (≈ 1.83 µM)
Activity (Candida parapsilosis [4]): inactive
Activity (Candida metapsilosis [5]): Active
Activity (Candida tropicalis [6]): Active
MIC (Candida metapsilosis [7]): 2 µg/mL (≈ 1.83 µM)
Activity (Candida parapsilosis [8]): Active
MIC (Candida albicans [9]): 2 µg/mL (≈ 1.83 µM)
MIC (Candida orthopsilosis [10]): 2 µg/mL (≈ 1.83 µM)
Activity (Candida orthopsilosis [11]): 4 µg/mL
Activity (Candida parapsilosis [12]): 32 µg/mL
Activity (Candida orthopsilosis [13]): Active
Activity (Candida orthopsilosis [14]): 32 µg/mL
Activity (Candida orthopsilosis [15]): 32 µg/mL
MIC (Candida parapsilosis [16]): 2 µg/mL (≈ 1.83 µM)
Activity (Candida orthopsilosis [17]): inactive
Activity (Candida orthopsilosis [18]): 16 µg/mL
Activity (Candida metapsilosis [19]): 16 µg/mL
Activity (Candida parapsilosis [20]): Active
MIC (Candida albicans [21]): 0.5 µg/mL (≈ 0.457 µM)
MIC (Candida tropicalis [22]): 1 µg/mL (≈ 0.915 µM)
MIC (Candida tropicalis [23]): 0.5 µg/mL (≈ 0.457 µM)
Activity (Candida orthopsilosis [24]): inactive
Activity (Candida parapsilosis [25]): 16 µg/mL
